Published values from different studies.
Lines come from different studies, so protocols differ.
ALK C1156Y: ALK tyrosine kinase receptor (ALK, Homo sapiens, UniProt Q9UM73, C1156Y)
ALK: ALK tyrosine kinase receptor (ALK, Homo sapiens, UniProt Q9UM73)

SMILES | target | assay | conditions | endpoint | result
CCCCC(=O)Nc1ccc(-c2ccc3ncn(CCC)c(=O)c3c2)cn1 | ALK C1156Y | binding, competition with immobilised ligand | 0.5 µM | remaining binding | 100%
C1=C/COCc2cc(ccc2OCCN2CCCC2)Nc2nccc(n2)-c2cccc(c2)COC/1 | ALK | binding | 0.1 µM | remaining binding | 73%
C#Cc1cnc(Nc2ccc(CO)nc2)nc1Nc1ccccc1S(C)(=O)=NC#N (stereo not shown) | ALK | enzyme activity, inhibitor, radiometric | 1 µM | remaining activity | 18.9%
Cc1ccc(NC(=O)c2ccnc(C(F)(F)F)c2)cc1-c1cc(OCCO)nc(N2CCOCC2)c1 | ALK C1156Y | binding | 1 µM | remaining binding | 100%
CS(=O)(=O)c1ccccc1Nc1nc(Nc2ccnc(CO)c2)ncc1Cl | ALK | enzyme activity, inhibitor, radiometric | 1 µM | remaining activity | 10.2%
CC#CC(=O)N1CCC[C@H]1c1nc(-c2ccc(C(=O)Nc3ccccn3)cc2)c2c(N)nccn12 | ALK C1156Y | enzyme activity, inhibitor | 1 µM | inhibition | 0%
CS(=O)(=NC#N)c1ccccc1Nc1nc(Nc2ccc(CO)nc2)ncc1Cl (stereo not shown) | ALK | enzyme activity, inhibitor, radiometric | 1 µM | remaining activity | 23.4%
CN1CCN(C(=O)c2ccc(NC(=O)Nc3ccc(N(C)c4ccnc(Nc5ccc(CS(C)(=O)=O)cc5)n4)cc3)cc2)CC1 | ALK C1156Y | binding | 1 µM | remaining binding | 64%
CNC(=O)c1ccccc1Nc1nc(Nc2ccc(CO)cc2)ncc1Cl | ALK | enzyme activity, inhibitor, radiometric | 1 µM | remaining activity | 1.07%
C=CC(=O)N1CCC([C@@H]2CCNc3c(C(N)=O)c(-c4ccc(Oc5ccccc5)cc4)nn32)CC1 | ALK tyrosine kinase receptor (ALK, Homo sapiens, UniProt Q9UM73, L1196M) | cell-free assay | 1 µM | inhibition | 19%
C[C@H]1CC[C@H](n2c3cnccc3c3cnc(Nc4ccc5c(n4)CCN(C(=O)CO)C5)nc32)CC1 | ALK | binding | 1 µM | remaining binding | 84%
CO[C@@H]1[C@H](N(C)C(=O)c2ccccc2)C[C@H]2O[C@]1(C)n1c3ccccc3c3c4c(c5c6ccccc6n2c5c31)C(=O)NC4 | ALK | enzyme activity, inhibitor | 1 µM | inhibition | 54%
COc1ccc2[nH]c3c4[nH]c5ccc(OC)cc5c4c4c(c3c2c1)C(=O)NC4=O | ALK | binding | 1 µM | remaining binding | 55%
